# High-throughput results: PubChem, Broad Institute
# Compounds with a hit are over-represented: about 3.8% of the library has one in this group of screens.
# FN deposition inh: fibronectin deposition inhibition; AH1F fibroblasts, Alexa488-fibronectin deposition fluorescence, overnight; inhibition, % at 12.6 µM; 0.086% of 350,000 active; AID 743247;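 active = mean inhibition across replicates of 30% or more, regardless of how many single replicates reach that level; inconclusive = mean under 30% yet at least half of replicates reach 30%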;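 also: positive control wells lacked labelled fibronectin entirely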
#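 Material – AH1F fibroblast monolayer, labelled fibronectin deposition · Reagent – labelled fibronectin 24 nM · Timing – 1 h adhesion, overnight exposure · Measured by – fluorescence at 485 nm excitation, 525 nm emission · Read-out – inhibition of fibronectin deposition signal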
# FGF22 binding: FGF22 (human) thermal shift binding; activity (Tm shift, normalised), % at 9.99 µM; Q9HCT0; 1.5% of 340,000 active; recombinant FGF22 thermal shift, SYPRO orange fluorescence; percent of sucrose octasulfate shift, DMSO zero; AID 651658;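 active = mean Tm shift, scaled 0 neutral to 100 positive control, at about 1.3% or above, every replicate too, limit read from the data; inconclusive = no clear call, values can overlap the other calls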
# Target sequence (Q9HCT0 whole entry, looked up): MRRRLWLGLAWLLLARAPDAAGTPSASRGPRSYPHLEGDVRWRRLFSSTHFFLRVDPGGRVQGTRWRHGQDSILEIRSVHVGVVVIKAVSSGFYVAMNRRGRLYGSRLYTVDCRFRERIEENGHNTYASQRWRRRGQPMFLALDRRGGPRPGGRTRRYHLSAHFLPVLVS
# DENV2 CPE rescue: DENV2-induced cell death inhibition. DENV2-infected cells, cytopathic effect rescue, plate reader. CPE inhibition, % at 9.99 µM. 1.7% of 350,000 active. AID 651640; in the data active = CPE inhibition above about 20%, passing the limit was not always enough; inconclusive = no clear call, values can overlap the other calls; tested in BHK-21 cells;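 also: 0% = median of neutral control wells and 100% = median of positive control wells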
# SIRT5 block: inhibitors of human sirtuin-5 desuccinylase; Q9NXA8; Purified SirT5, succinyl-peptide AMC, trypsin-coupled fluorescence; inhibition, % at 15 µM; 1.1% of 330,000 active; AID 652115; in the data active = inhibition above about 15%; inconclusive = no clear call, values can overlap the other calls
# Target sequence (Q9NXA8 whole entry, looked up): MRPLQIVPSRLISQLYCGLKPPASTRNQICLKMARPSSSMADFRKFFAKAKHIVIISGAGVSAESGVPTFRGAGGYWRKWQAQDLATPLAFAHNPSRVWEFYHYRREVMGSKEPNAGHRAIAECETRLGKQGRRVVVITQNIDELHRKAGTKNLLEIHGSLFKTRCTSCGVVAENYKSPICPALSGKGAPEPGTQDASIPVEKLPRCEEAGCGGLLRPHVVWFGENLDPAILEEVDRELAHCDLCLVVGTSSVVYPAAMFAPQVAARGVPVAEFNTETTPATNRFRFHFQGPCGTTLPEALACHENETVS
# ARNT-TACC3 inh: disruptors of human ARNT/TACC3 interaction; 0.66% of 390,000 active; AlphaScreen His-ARNT PAS-B/GST-TACC3 binding, luminescence; TACC3 fragment carries E629A point mutation; Q9Y6A5; inhibition, % at 9.99 µM;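 active = mean inhibition of replicates at least 50% and at least half of replicates each reaching 50%; inconclusive = half or more replicates reach 50% but mean below 50%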;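 also: 0% = complete ARNT plus TACC3 wells and 100% = ARNT alone without TACC3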
# Xi reactivation: X-chromosome reactivation activator; 0.055% of 360,000 active; activation, % at 7.58 µM; XiGFP mouse fibroblasts, % GFP-positive cells imaging, 3 d; cells co-treated with 5-aza-dC sensitizer; scaled so ellipticine positive control = 100%;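 active = mean normalized replicate activation at least 10% and every replicate at or above 10%; inconclusive = only one of the two criteria met; inactive = mean below 10% and not all replicates reach 10%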;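 also: 0% = median of on-plate neutral control wells and 100% = ellipticine 6 µM median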
#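 System: XiGFP fibroblasts, SV40-immortalized. Medium: DMEM plus 5-aza-dC sensitizer. Doses: single point. Timing: 3 d treatment, 15 min room-temperature fixation. Control set: ellipticine 6 µM.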
# * marks the source's active call; other numbers are inactive results; ? = inconclusive; / = not tested or not shown; ! = not confirmed by another sample.
SMILES,FN deposition inh,FGF22 binding,DENV2 CPE rescue,SIRT5 block,ARNT-TACC3 inh,Xi reactivation
O=C(C[C@@H]1CC[C@@H]2[C@H](COC[C@@H](O)CN2Cc2ccc(F)cc2)O1)NCc1ccccc1Cl,9,0,12,-8,8,0
O=C(N[C@@H]1CC[C@@H](CCn2cc(C3(O)CCCC3)nn2)O[C@H]1CO)C1CCCCC1,/,0,6,0,-14,0
C[C@H](O)C#Cc1ccc2c(c1)O[C@@H](CN(C)Cc1ccc(-c3ccccc3)cc1)[C@@H](C)CN([C@@H](C)CO)S2(=O)=O,/,0,-1,30*,17,-1
COc1ccc(Cl)cc1S(=O)(=O)N1CCCC1=O,8,43*,7,3,-7,1
Cc1ccc(NC(=O)COC(=O)Cc2c[nH]c3ccccc23)cc1C,-11,0,2,-10,24,0
COc1ccc(S(=O)(=O)Nc2ccc3c(c2)C(=O)N([C@H](C)CO)C[C@@H](C)[C@@H](CN(C)Cc2ccc(C(F)(F)F)cc2)OCCCC[C@@H](C)O3)cc1,15,0,-4,15*,0,0
NC(=O)C(c1ccccc1)c1ncc(C(F)(F)F)cc1Cl (centres undefined),-1,/,/,/,-1,/
Cc1noc(C)c1NC(=O)N[C@H]1CC[C@@H](CCNC(=O)C2CCOCC2)O[C@H]1CO,/,0,6,-1,9,0
O=c1oc2cc(O)c(Cl)cc2c2ccccc12,2,/,/,/,0,0
CCCCCNC(=O)c1[nH]c(C(F)(F)F)nc1-c1ccccc1,5,0,28*,-6,/,0
C[C@@H]1CN([C@H](C)CO)C(=O)c2cc(NC(=O)CCC(F)(F)F)ccc2O[C@@H](C)CCCCO[C@H]1CN(C)C(=O)Nc1ccc2c(c1)OCO2,/,0,8,1,-2,-1
O=C(CCN1C(=O)/C(=C/c2cccs2)SC1=S)Nc1ccc(O)cc1,-2,0,-1,-1,-1,0
CN(C)CC(=O)Nc1ccc2c(c1)[C@@H]1C[C@H](CC(=O)N(C)C)O[C@H](CO)[C@@H]1O2,-1,0,0,-3,-8,0
COc1cccc(CN(CCC(C)C)S(=O)(=O)c2cc(Br)ccc2Br)c1,3,0,-10,28*,-6,0
Cc1nnc2sc(SCC(=O)Nc3ccc(Br)cc3)nn2c1=O,7,0,12,/,74*,0
Cc1ccc(NC(=O)Cn2ccsc2=N)c([N+](=O)[O-])c1,/,43,-5,-2,-14,0
Cc1ccc(S(=O)(=O)c2nc(Cc3ccccc3)oc2N2CCOCC2)cc1,3,0,-2,18*,-1,0
CCCN(CCC)Cc1c(C(=O)N/N=C/C(C)=C\c2ccccc2)nnn1-c1nonc1N,-1,0,-5,16*,-2,0
COCC#Cc1cnc2c(c1)C(=O)N([C@@H](C)CO)C[C@@H](C)[C@@H](CN(C)C(=O)c1cnccn1)O2,/,0,6,2,4,1
CCOC(=O)CSc1nc(-c2ccccc2)nc2ccc(C)cc12,-4,43*,-1,-5,-8,0
O=C(C[C@H]1CC[C@@H](NS(=O)(=O)c2ccc(F)cc2)[C@@H](CO)O1)NCCN1CCCCC1,/,0,0,2,/,0
C[C@H](CO)N1C[C@H](C)[C@H](CN(C)S(=O)(=O)c2cccc(F)c2)Oc2ncc(C#CC3CCCCC3)cc2C1=O,2,-1,-7,21*,2,0
C/C(=N\Nc1ccc(C(=O)O)cc1)c1ccc(Br)cc1,-5,0,14,21*,-5,0
CC1CCCCC12NC(=O)N(CC(=O)NCc1ccccc1Cl)C2=O (centres undefined),-3,0,-1,2,4,0
COc1ccc2c(c1)CCc1c(C(=O)NC3CCCCC3)noc1-2,-5,/,/,/,46*,/
SMILES,FN deposition inh,FGF22 binding,DENV2 CPE rescue,SIRT5 block,ARNT-TACC3 inh,Xi reactivation
Cc1ccc2c(c1)c1nnc(SCC(=O)N3CCCc4ccccc43)nc1n2CC(=O)O,0,0,4,/,67*,0
Cc1noc(C)c1NC(=O)Nc1ccc2c(c1)CC(=O)N([C@@H](C)CO)C[C@H](C)[C@H](CN(C)Cc1ccc(-c3ccccc3)cc1)O2,/,-1,2,3,/,-1
CC(C)[C@@H](C)NC(=O)N(C)C[C@@H]1OCc2ccccc2-c2c(n(C)c3ccccc23)C(=O)N([C@@H](C)CO)C[C@@H]1C,11,0,12,19*,7,0
Cc1cc(N(C)N)nc(NC(=O)NS(=O)(=O)c2ccccc2Cl)n1,10,0,0,-2,59*,0
CCS(=O)(=O)Nc1ccc2c(c1)C(=O)N(C)C[C@H](OC)[C@H](C)CN(Cc1ccccn1)[C@@H](C)CO2,20,0,6,6,5,0
C[C@H](CO)N1C[C@H](C)[C@@H](CN(C)C(=O)CCC(F)(F)F)OCCCC[C@H](C)Oc2ccc(NC(=O)Cc3ccccc3)cc2C1=O,/,0,?,2,-6,0
CC(C)(C)S(=O)(=O)c1cnc(-c2ccccn2)nc1N,11,0,?,-4,59*,0
C[C@H]1CCCCO[C@H](CN(C)S(=O)(=O)c2cccs2)[C@@H](C)CN([C@@H](C)CO)C(=O)c2cc(NS(C)(=O)=O)ccc2O1,/,0,1,-2,-7,0
Cc1cc2c(c(=O)o1)[C@@]1(C(=O)N(C)c3ccc([N+](=O)[O-])cc31)C1=C(CCCC1=O)O2,1,41,-11,/,/,0
CO[C@@H]1CN(C)C(=O)c2cc(NC(=O)C3CC3)ccc2OC[C@H](C)N(CC2CCCC2)C[C@@H]1C,-1,0,7,-5,-5,0
CC(=O)Nc1c(O)nc(SC/C=C/CSc2nc(O)c(NC(C)=O)c(=O)[nH]2)[nH]c1=O,2,43*,-3,2,-1,0
COc1ccc(C(=O)C2CCCN(Cc3cn[nH]c3-c3ccccc3)C2)cc1OC (centres undefined),29,0,-2,29*,-12,0
COc1ccc2c3c([nH]c2c1)[C@H](CO)N(C(=O)NC(C)C)CC31CCN(Cc2ccc(F)cc2)CC1,/,0,?,6,/,0
O=[N+]([O-])c1cc(C(F)(F)F)ccc1N1CCCNCC1,-4,0,-8,-4,-6,2
COc1cc(OC)c(C#N)c(S(=O)(=O)Cc2ccccc2)c1,/,/,/,/,0,/
COc1ccccc1-c1ccc2c(c1)O[C@H](CN(C)S(=O)(=O)c1ccc(F)cc1)[C@@H](C)CN([C@@H](C)CO)S2(=O)=O,/,0,?,23*,-1,0
C[C@@H]1CN([C@@H](C)CO)C(=O)c2cc(NC(=O)C3CC3)ccc2O[C@@H]1CN(C)C(=O)Nc1cccc2ccccc12,5,0,-3,0,3,-1
C[C@H](CO)N1C[C@H](C)[C@H](CN(C)S(=O)(=O)c2ccc(C#N)cc2)Oc2ncc(C#Cc3ccccc3)cc2C1=O,/,0,17,4,9,-2
CC(C)c1ccc(NC(=O)Nc2nc(C(N)CCc3ccccc3)cs2)cc1 (centres undefined),6,0,37*,-10,/,0
